Drawing on ChEMBL document CHEMBL1287774, “Discovery of new azaindole-based PI3Kα inhibitors: apoptotic and antiangiogenic effect on cancer cells” (Bioorg Med Chem Lett, 2010), this text covers IC50 and Activity for 13 molecules.

Assay [1] has as its target Phosphatidylinositol 4,5-bisphosphate 3-kinase catalytic subunit alpha isoform (Homo sapiens, UniProt P42336). As to the kind of experiment: Inhibition of PI3Kalpha.
The test system of assay [2] is T47D. As to the kind of experiment: Antiproliferative activity against human T47D cells by MTT assay. It is filed as functional, cell-based. The gist of the method: (§1)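 Human breast cancer cultures (T47D, SK-BR3, MCF-7) exposed to compound. Cell viability is read by MTT and expressed as growth IC50.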
Assay [3] relates to SK-BR-3. Put plainly: Antiproliferative activity against human SKBR3 cells by MTT assay. The format is functional, cell-based. The gist of the method:
as §1

In assay [4] the test system is MCF7. Put plainly: Antiproliferative activity against human MCF7 cells assessed as by MTT assay. It is filed as functional, cell-based. A digest of the protocol:
as §1

Assay [5] deals with T47D. As to the kind of experiment: Induction of apoptosis in human T47D cells assessed as decrease in viable cells at 10 uM after 24 hrs using annexin-V FITC and PI staining by flow cytometric analysis relative to control. The format is functional. The gist of the method:
(§2)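 T47D cells treated with various compound concentrations for 24 h, then stained with Annexin V-FITC and PI and analysed by flow cytometry. Early-apoptotic cells are Annexin V-positive/PI-negative. Changes are expressed relative to untreated control.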

Assay [6] relates to T47D. Put plainly: Induction of apoptosis in human T47D cells assessed as increase in early apoptotic cells at 50 uM after 24 hrs using annexin-V FITC and PI staining by flow cytometric analysis relative to control. The format is functional. A digest of the protocol:
as §2

Assay [7] relates to T47D. Put plainly: Induction of apoptosis in human T47D cells assessed as increase in late apoptotic cells at 50 uM after 24 hrs using annexin-V FITC and PI staining by flow cytometric analysis relative to control. The format is functional. The gist of the method:
as §2

In assay [8] the test system is T47D. As to the kind of experiment: Induction of apoptosis in human T47D cells assessed as increase in non-viable cells at 50 uM after 24 hrs using annexin-V FITC and PI staining by flow cytometric analysis relative to control. It is filed as functional. A digest of the protocol:
as §2

The subject of assay [9] is T47D. Put plainly: Induction of apoptosis in human T47D cells assessed as decrease in viable cells at 50 uM after 24 hrs using annexin-V FITC and PI staining by flow cytometric analysis relative to control. It is filed as functional. The gist of the method: as §2
For assay [10], the system named is HUVEC. As to the kind of experiment: Antiangiogenic activity against HUVEC assessed as inhibition of tubular network formation on matrigels beds. It is filed as functional, cell-based. The settings on record: Homo sapiens. A digest of the protocol: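 HUVECs plated onto Matrigel beds and treated with DMSO vehicle or compound at 0.1, 1 and 10 µM. Read-out is formation of a capillary-like tubular network, assessed from representative images.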

Assay [11] has as its system HUVEC. As to the kind of experiment: Antiangiogenic activity against HUVEC assessed as inhibition of wound-induced migration of cells to non-wounded region. The format is functional, cell-based. The settings on record: Homo sapiens. A digest of the protocol:
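HUVEC wound-induced migration assay. Migration is quantified by counting the cells that moved beyond the reference line into the non-wounded region.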

In assay [12] the test system is T47D. As to the kind of experiment: Induction of apoptosis in human T47D cells assessed as increase in early apoptotic cells at 1 uM after 24 hrs using annexin-V FITC and PI staining by flow cytometric analysis relative to control. The format is functional. The gist of the method: as §2
Assay [13] concerns T47D. Put plainly: Induction of apoptosis in human T47D cells assessed as increase in late apoptotic cells at 1 uM after 24 hrs using annexin-V FITC and PI staining by flow cytometric analysis relative to control. It is filed as functional. A digest of the protocol: as §2
The test system of assay [14] is T47D. Put plainly: Induction of apoptosis in human T47D cells assessed as increase in non-viable cells at 1 uM after 24 hrs using annexin-V FITC and PI staining by flow cytometric analysis relative to control. The format is functional. A digest of the protocol: as §2
Assay [15] concerns T47D. As to the kind of experiment: Induction of apoptosis in human T47D cells assessed as decrease in viable cells at 1 uM after 24 hrs using annexin-V FITC and PI staining by flow cytometric analysis relative to control. The format is functional. The gist of the method:
as §2

In assay [16] the test system is T47D. As to the kind of experiment: Induction of apoptosis in human T47D cells assessed as increase in early apoptotic cells at 10 uM after 24 hrs using annexin-V FITC and PI staining by flow cytometric analysis relative to control. The format is functional. A digest of the protocol:
as §2

Assay [17] deals with T47D. As to the kind of experiment: Induction of apoptosis in human T47D cells assessed as increase in late apoptotic cells at 10 uM after 24 hrs using annexin-V FITC and PI staining by flow cytometric analysis relative to control. It is filed as functional. The gist of the method:
as §2

Assay [18] relates to T47D. As to the kind of experiment: Induction of apoptosis in human T47D cells assessed as increase in non-viable cells at 10 uM after 24 hrs using annexin-V FITC and PI staining by flow cytometric analysis relative to control. The format is functional. A digest of the protocol:
as §2

Chain of Phosphatidylinositol 4,5-bisphosphate 3-kinase catalytic subunit alpha isoform (P42336 whole entry, canonical isoform): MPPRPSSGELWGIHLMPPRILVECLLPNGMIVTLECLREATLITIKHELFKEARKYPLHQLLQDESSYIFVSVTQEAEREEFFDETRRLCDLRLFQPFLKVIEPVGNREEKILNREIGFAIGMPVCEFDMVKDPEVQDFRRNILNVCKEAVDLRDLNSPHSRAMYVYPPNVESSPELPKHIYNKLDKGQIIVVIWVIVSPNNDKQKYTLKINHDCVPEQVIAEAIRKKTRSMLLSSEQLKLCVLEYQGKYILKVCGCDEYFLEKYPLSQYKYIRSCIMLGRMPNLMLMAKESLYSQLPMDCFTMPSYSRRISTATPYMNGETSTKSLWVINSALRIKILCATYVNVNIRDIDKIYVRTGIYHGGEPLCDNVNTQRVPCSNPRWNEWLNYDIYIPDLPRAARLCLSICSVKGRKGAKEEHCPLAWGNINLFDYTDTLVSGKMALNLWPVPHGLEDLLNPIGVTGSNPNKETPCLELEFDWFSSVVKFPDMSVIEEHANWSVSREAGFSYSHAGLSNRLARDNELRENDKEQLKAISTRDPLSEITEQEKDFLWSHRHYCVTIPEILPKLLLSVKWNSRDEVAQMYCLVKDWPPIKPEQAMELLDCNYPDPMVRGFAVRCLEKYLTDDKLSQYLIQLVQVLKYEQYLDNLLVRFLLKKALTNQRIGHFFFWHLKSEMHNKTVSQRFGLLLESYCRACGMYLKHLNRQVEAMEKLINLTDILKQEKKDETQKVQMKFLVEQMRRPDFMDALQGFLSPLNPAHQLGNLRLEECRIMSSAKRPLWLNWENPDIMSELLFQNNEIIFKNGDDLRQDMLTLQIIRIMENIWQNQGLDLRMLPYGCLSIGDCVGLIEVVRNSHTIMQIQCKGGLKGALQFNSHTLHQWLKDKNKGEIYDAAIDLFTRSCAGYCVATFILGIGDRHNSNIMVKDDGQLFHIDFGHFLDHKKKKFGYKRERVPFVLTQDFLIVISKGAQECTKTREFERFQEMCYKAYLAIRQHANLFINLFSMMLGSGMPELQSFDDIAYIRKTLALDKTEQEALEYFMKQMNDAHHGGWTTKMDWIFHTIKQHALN

In [1], `N#Cc1cccc(-c2c[nH]c3ncc(-c4cncc(NS(=O)(=O)c5ccc(F)cc5F)c4)cc23)c1` gave an IC50 of 27 nM.

Regarding `COc1ccc(-c2c[nH]c3ncc(-c4cncc(NS(=O)(=O)c5ccccc5)c4)cc23)cc1OC`, the IC50 amounted to 12 nM in [1], 8500 nM in [2] and 22000 nM in [3].

The molecule `O=S(=O)(Nc1cncc(-c2cnc3[nH]ccc3c2)c1)c1ccccc1` gave an IC50 in [1] of 5200 nM.

On to `COc1ccc(-c2c[nH]c3ncc(-c4cncc(N)c4)cc23)cc1OC`, for which, in assay [1], 460 nM corresponded to half-maximal inhibition (IC50).

As to `CC(=O)c1c[nH]c2ncc(-c3cnc(N)c(NS(=O)(=O)N4CCOCC4)c3)cc12`, in assay [1], the IC50 stood at 730 nM.

On to `O=S(=O)(Nc1cncc(-c2cnc3[nH]cc(-c4cccnc4)c3c2)c1)c1ccccc1`, for which the IC50 in [1] amounted to 12 nM; in [2], 3600 nM; in [3], 12000 nM; in [4], 6800 nM.

As to `CC(=O)c1c[nH]c2ncc(-c3cncc(NS(=O)(=O)c4ccccc4)c3)cc12`, the IC50 in assay [1] was determined as 620 nM.

Regarding `N#Cc1cccc(-c2c[nH]c3ncc(-c4cnc(N)c(NS(=O)(=O)N5CCOCC5)c4)cc23)c1`, in [1], the IC50 is 130 nM.

`COc1ccc(-c2c[nH]c3ncc(-c4cnc(N)c(NS(=O)(=O)c5ccc(F)cc5F)c4)cc23)cc1OC` yielded an IC50 in assay [1] of 3 nM.

As to `COc1ccc(-c2c[nH]c3ncc(-c4cccc(NS(=O)(=O)c5ccccc5)c4)cc23)cc1OC`, the midpoint of inhibition in [1], the IC50, lay at 1600 nM.

`N#Cc1cccc(-c2c[nH]c3ncc(-c4cncc(NS(=O)(=O)c5ccccc5)c4)cc23)c1` registered an IC50 in assay [1] of 31 nM.

On to `CS(=O)(=O)Nc1cccc(-c2c[nH]c3ncc(-c4cncc(NS(=O)(=O)c5ccccc5)c4)cc23)c1`, for which half-maximal inhibition in [1] (IC50) was put at 950 nM.

As for `COc1ccc(-c2c[nH]c3ncc(-c4cnc(N)c(NS(=O)(=O)N5CCOCC5)c4)cc23)cc1OC`, the Activity in assay [5] is 90.61%; in assay [6], 28.24%; in assay [7] it was 47.5%; in assay [8], 7.32%; in assay [9] it was 19.64%; in assay [10], “Dose-dependent effect”. Moreover, the Activity result is “Dose-dependent effect” in [11]; 1.56% in assay [12]; 3.04% in assay [13]; 0.96% in assay [14]; 94.44% in [15]; 1.52% in [16]. Besides, the Activity came to 4.98% in [17] and 2.86% in assay [18]. For the same molecule, the IC50 turned out to be 700 nM in assay [2] and 3700 nM in assay [3].
